Laboratory results: ChEMBL document CHEMBL3399923, “Design and synthesis of new bioisosteres of spirooxindoles (MI-63/219) as anti-breast cancer agents” (Bioorg Med Chem, 2015)
Calls of active or inactive are those of the source. No cut-off for these calls is given here.

What was measured:
MDA-MB-231 = assay: Cytotoxicity against human MDA-MB-231 cells after 48 hrs by MTT assay; type: functional, cell-based; conditions: MDA-MB-231, 48 h
Summary of the method: (§1)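 MTT viability screen for cytotoxicity across the breast cancer and normal kidney epithelial lines; IC50 reported in µM.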

MCF7 [1] = assay: Cytotoxicity against human MCF7 cells after 48 hrs by MTT assay; type: functional, cell-based; conditions: MCF7, 48 h; summary of the method: as §1
HEK293 = assay: Cytotoxicity against human HEK293 cells after 48 hrs by MTT assay; type: cell-based; conditions: HEK293, 48 h; summary of the method: as §1
Vero = assay: Cytotoxicity against African green monkey Vero cells after 48 hrs by MTT assay; type: cell-based; conditions: Chlorocebus sabaeus; summary of the method: as §1
MCF7 [2] = assay: Increase in p53 mRNA expression in human MCF7 cells at 2.5 to 7.5 uM by RT-PCR analysis; type: functional, cell-based
Summary of the method: (§2)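 p53 and MDM2 mRNA were measured by real-time quantitative PCR in vehicle- versus compound-treated MCF-7 or primary breast cancer cells. Data are the mean of three separate experiments with SEM, compared with control.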

MCF7 [3] = assay: Increase in MDM2 mRNA expression in human MCF7 cells at 2.5 to 7.5 uM by RT-PCR analysis; type: functional, cell-based; summary of the method: as §2
MCF7 [4] = assay: Increase in p53 protein expression in human MCF7 cells; type: functional, cell-based
MCF7 [5] = assay: Increase in MDM2 protein expression in human MCF7 cells; type: functional, cell-based
MCF7 [6] = assay: Increase in p53 […] in human MCF7 cells assessed as increase in p21 promoter activity after 18 hrs by luciferase reporter gene assay; type: functional, cell-based
MCF7 [7] = assay: Increase in p21 mRNA expression in human MCF7 cells at 5 to 7.5 uM by RT-PCR analysis; type: functional, cell-based
Summary of the method: (§3)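 Real-time quantitative PCR of p21, cyclin D1, A1, B1 and E1 mRNA in treated MCF-7 cells. Mean with SEM, n = 3, compared with control.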

MCF7 [8] = assay: Increase in p21 protein expression in human MCF7 cells at 7.5 uM by immunoblotting analysis relative to control; type: functional
Summary of the method: (§4)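 Western blot of cell-cycle regulatory proteins (p21, cyclin D1, phospho-Rb) in MCF-7 or primary breast cancer cells. Densitometric quantitation is given as fold change versus control; mean with SEM, n = 3.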

[9] = Increase in p21 protein expression in human primary breast adenocarcinoma cells at 7.5 uM by immunoblotting analysis relative to control; type: functional; summary of the method: as §4
MCF7 [10] = assay: Increase in p21 protein expression in human MCF7 cells assessed as reduction in cyclin D1 expression at 2.5 to 7.5 uM by immunoblotting analysis; type: functional, cell-based; summary of the method: as §4
Homo sapiens [11] = species on record: Homo sapiens; assay: Increase in p21 protein expression in human primary breast adenocarcinoma cells assessed as reduction in cyclin D1 expression at 2.5 to 7.5 uM by immunoblotting analysis; type: functional; summary of the method: as §4
MCF7 [12] = assay: Increase in p21 protein expression in human MCF7 cells assessed as reduction in Rb phosphorylation at 2.5 to 7.5 uM by immunoblotting analysis; type: functional, cell-based; summary of the method: as §4
Homo sapiens [13] = species on record: Homo sapiens; assay: Increase in p21 protein expression in human primary breast adenocarcinoma cells assessed as reduction in Rb phosphorylation at 2.5 to 7.5 uM by immunoblotting analysis; type: functional; summary of the method: as §4
MCF7 [14] = assay: Cell cycle arrest in human MCF7 cells assessed as accumulation at G1 phase at 7.5 uM after 48 hrs by propidium iodide staining-based flow cytometry (reference value: 60%); type: functional
Summary of the method: (§5)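 Cells were exposed to 7.5µM, then stained with propidium iodide and analysed by flow cytometry for the percentage of cells in each cell-cycle phase. Mean with SEM is from three independent experiments, compared with control.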

[15] = Cell cycle arrest in human primary breast adenocarcinoma cells assessed as accumulation at G1 phase at 7.5 uM after 48 hrs by propidium iodide staining-based flow cytometry (reference value: 60%); type: functional; summary of the method: as §5
MCF7 [16] = assay: Cell cycle arrest at G1/S phase in human MCF7 cells assessed as reduction in cyclin D1 mRNA expression at 2.5 to 7.5 uM after 48 hrs by RT-PCR analysis; type: functional, cell-based; summary of the method: as §3
MCF7 [17] = assay: Cell cycle arrest at G1/S phase in human MCF7 cells assessed as reduction in cyclin E1 mRNA expression at 2.5 to 7.5 uM after 48 hrs by RT-PCR analysis; type: functional, cell-based; summary of the method: as §3
MCF7 [18] = assay: Cell cycle arrest at G1/S phase in human MCF7 cells assessed as reduction in cyclin A1 mRNA expression at 2.5 to 7.5 uM after 48 hrs by RT-PCR analysis; type: functional, cell-based; summary of the method: as §3
MCF7 [19] = assay: Cell cycle arrest at G2/M phase in human MCF7 cells assessed as reduction in cyclin B1 mRNA expression at 2.5 to 7.5 uM after 48 hrs by RT-PCR analysis; type: functional, cell-based; summary of the method: as §3
MCF7 [20] = assay: Antitumor activity against human MCF7 cells xenografted in nude mouse assessed as reduction in tumor volume at 20 mg/kg, po administered for 14 days relative to vehicle-treated control; type: functional; parameters: scale not given: the % may be the effect or the level left
Summary of the method: (§6)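 MCF-7 xenograft tumors were induced in athymic nude mice and dosed at 20 mg/kg body weight/day for 14 days, alongside a vehicle-treated group. Tumor volume, average tumor size and body weight were tracked. Liver, lungs, spleen, uterus and kidney were examined histomorphologically against vehicle.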

MCF7 [21] = assay: Antitumor activity against human MCF7 cells xenografted in nude mouse assessed as reduction in tumor size at 20 mg/kg, po administered for 14 days relative to vehicle-treated control; type: functional; parameters: scale not given: the % may be the effect or the level left; summary of the method: as §6
Mus musculus [22] = assay: Toxicity in nude mouse xenografted with human MCF7 cells assessed as change in body weight at 20 mg/kg, po administered for 14 days relative to vehicle-treated control; type: organism-based; parameters: dose 20 mg/kg, route oral; conditions: in vivo, 336 h; summary of the method: as §6
Mus musculus [23] = assay: Toxicity in nude mouse xenografted with human MCF7 cells assessed as change in liver at 20 mg/kg, po administered for 14 days by histomorphology relative to vehicle-treated control; type: organism-based; parameters: dose 20 mg/kg, route oral; conditions: in vivo, 336 h; summary of the method: as §6
Mus musculus [24] = assay: Toxicity in nude mouse xenografted with human MCF7 cells assessed as change in lungs at 20 mg/kg, po administered for 14 days by histomorphology relative to vehicle-treated control; type: organism-based; parameters: dose 20 mg/kg, route oral; conditions: in vivo, 336 h; summary of the method: as §6
Mus musculus [25] = assay: Toxicity in nude mouse xenografted with human MCF7 cells assessed as change in spleen at 20 mg/kg, po administered for 14 days by histomorphology relative to vehicle-treated control; type: organism-based; parameters: dose 20 mg/kg, route oral; conditions: in vivo, 336 h; summary of the method: as §6
Mus musculus [26] = assay: Toxicity in nude mouse xenografted with human MCF7 cells assessed as change in uterus at 20 mg/kg, po administered for 14 days by histomorphology relative to vehicle-treated control; type: organism-based; parameters: dose 20 mg/kg, route oral; conditions: in vivo, 336 h; summary of the method: as §6
Mus musculus [27] = assay: Toxicity in nude mouse xenografted with human MCF7 cells assessed as change in kidney at 20 mg/kg, po administered for 14 days by histomorphology relative to vehicle-treated control; type: organism-based; parameters: dose 20 mg/kg, route oral; conditions: in vivo, 336 h; summary of the method: as §6
Mus musculus [28] = assay: Antitumor activity against human MCF7 cells xenografted in nude mouse assessed as increase in p21 protein expression at 20 mg/kg, po administered for 14 days by Western blotting analysis; type: functional, organism-based; parameters: dose 20 mg/kg
Mus musculus [29] = assay: Antitumor activity against human MCF7 cells xenografted in nude mouse assessed as reduction in cyclin D1 protein expression at 20 mg/kg, po administered for 14 days by Western blotting analysis; type: functional, organism-based; parameters: dose 20 mg/kg
Mus musculus [30] = assay: Antitumor activity against human MCF7 cells xenografted in nude mouse assessed as reduction in phosphorylated Rb level at 20 mg/kg, po administered for 14 days by Western blotting analysis; type: functional, organism-based; parameters: dose 20 mg/kg
Homo sapiens [31] = species on record: Homo sapiens; assay: Increase in p53 mRNA expression in human primary breast adenocarcinoma cells at 2.5 to 7.5 uM by RT-PCR analysis; type: functional; summary of the method: as §2
Homo sapiens [32] = species on record: Homo sapiens; assay: Increase in MDM2 mRNA expression in human primary breast adenocarcinoma cells at 2.5 to 7.5 uM by RT-PCR analysis; type: functional; summary of the method: as §2
Homo sapiens [33] = species on record: Homo sapiens; assay: Increase in p53 protein expression in human primary breast adenocarcinoma cells; type: functional
Homo sapiens [34] = species on record: Homo sapiens; assay: Increase in MDM2 protein expression in human primary breast adenocarcinoma cells; type: functional

SMILES: O=C(c1ccccc1)C1[C@H](c2ccc(O)cc2)[C@@H](c2ccccc2)NC12C(=O)Nc1ccccc12 (some centres undefined)
- IC50 (MDA-MB-231): 37.3 µM
- IC50 (MCF7 [1]): 36.3 µM
- IC50 (HEK293): > 50 µM
- IC50 (Vero): > 50 µM

SMILES: O=C(c1ccc(OCCN2CCCCC2)cc1)C1[C@H](c2ccccc2)[C@@H](c2ccccc2)NC12C(=O)Nc1ccc(Cl)cc12 (some centres undefined)
- IC50 (MDA-MB-231): 3.7 µM
- IC50 (MCF7 [1]): 6.5 µM
- IC50 (HEK293): > 50 µM
- IC50 (Vero): > 50 µM
- Activity (MCF7 [2]): Active
- Activity (MCF7 [3]): Active
- Activity (MCF7 [4]): Active
- Activity (MCF7 [5]): Active
- Activity (MCF7 [6]): Dose-dependent effect
- Activity (MCF7 [7]): Active
- Ratio (MCF7 [8]): 2.5
- Ratio [9]: 2.5
- Activity (MCF7 [10]): Active
- Activity (Homo sapiens [11]): Active
- Activity (MCF7 [12]): Active
- Activity (Homo sapiens [13]): Active
- Activity (MCF7 [14]): 90%
- Activity [15]: 90%
- Activity (MCF7 [16]): Active
- Activity (MCF7 [17]): Active
- Activity (MCF7 [18]): Active
- Activity (MCF7 [19]): inactive
- Activity (MCF7 [20]): 66%
- Activity (MCF7 [21]): 66%
- Activity (Mus musculus [22]): Non-toxic
- Activity (Mus musculus [23]): Non-toxic
- Activity (Mus musculus [24]): Non-toxic
- Activity (Mus musculus [25]): Non-toxic
- Activity (Mus musculus [26]): Non-toxic
- Activity (Mus musculus [27]): Non-toxic
- Activity (Mus musculus [28]): Active
- Activity (Mus musculus [29]): Active
- Activity (Mus musculus [30]): Active
- Activity (Homo sapiens [31]): Active
- Activity (Homo sapiens [32]): Active
- Activity (Homo sapiens [33]): Active
- Activity (Homo sapiens [34]): Active

SMILES: CC/C(=C(\c1ccc(O)cc1)c1ccc(OCCN(C)C)cc1)c1ccccc1
- IC50 (MCF7 [1]): 13.6 µM
- IC50 (HEK293): > 50 µM
- IC50 (Vero): > 50 µM

SMILES: O=C(c1ccc(OCCN2CCCC2)cc1)C1[C@H](c2ccccc2)[C@@H](c2ccccc2)NC12C(=O)Nc1ccccc12 (some centres undefined)
- IC50 (MDA-MB-231): 16.8 µM
- IC50 (MCF7 [1]): 23 µM
- IC50 (HEK293): 25.3 µM
- IC50 (Vero): 19.4 µM

SMILES: O=C(c1ccc(OCCN2CCCCC2)cc1)C1[C@H](c2ccccc2)[C@@H](c2ccccc2)NC12C(=O)Nc1ccccc12 (some centres undefined)
- IC50 (MDA-MB-231): 28.2 µM
- IC50 (MCF7 [1]): 13.9 µM
- IC50 (HEK293): 30.8 µM
- IC50 (Vero): 32.4 µM

SMILES: CN(C)CCOc1ccc(C(=O)C2[C@H](c3ccccc3)[C@@H](c3ccccc3)NC23C(=O)Nc2ccc([N+](=O)[O-])cc23)cc1 (some centres undefined)
- IC50 (MDA-MB-231): 17.8 µM
- IC50 (MCF7 [1]): 17.2 µM
- IC50 (HEK293): 24.2 µM
- IC50 (Vero): 28.8 µM

SMILES: CN(C)CCCOc1ccc(C(=O)C2[C@H](c3ccccc3)[C@@H](c3ccccc3)NC23C(=O)Nc2ccccc23)cc1 (some centres undefined)
- IC50 (MDA-MB-231): 9.2 µM
- IC50 (MCF7 [1]): 9.6 µM
- IC50 (HEK293): > 50 µM
- IC50 (Vero): > 50 µM

SMILES: CCN1C(=O)C2(N[C@H](c3ccccc3)[C@@H](c3ccccc3)C2C(=O)c2ccc(OCCN3CCOCC3)cc2)c2ccccc21 (some centres undefined)
- IC50 (MDA-MB-231): > 50 µM
- IC50 (MCF7 [1]): > 50 µM
- IC50 (HEK293): > 50 µM
- IC50 (Vero): > 50 µM
